Key:
Histone deacetylase 8 [1] = molecular target: T1, Histone deacetylase 8 (Homo sapiens, UniProt Q9BY41); assay: Inhibition of recombinant human HDAC8 using Fluor de Lys as substrate preincubated for 90 mins followed by BML-KI176 addition measured after 45 mins by fluorescence assay
T1 sequence (Q9BY41 whole entry): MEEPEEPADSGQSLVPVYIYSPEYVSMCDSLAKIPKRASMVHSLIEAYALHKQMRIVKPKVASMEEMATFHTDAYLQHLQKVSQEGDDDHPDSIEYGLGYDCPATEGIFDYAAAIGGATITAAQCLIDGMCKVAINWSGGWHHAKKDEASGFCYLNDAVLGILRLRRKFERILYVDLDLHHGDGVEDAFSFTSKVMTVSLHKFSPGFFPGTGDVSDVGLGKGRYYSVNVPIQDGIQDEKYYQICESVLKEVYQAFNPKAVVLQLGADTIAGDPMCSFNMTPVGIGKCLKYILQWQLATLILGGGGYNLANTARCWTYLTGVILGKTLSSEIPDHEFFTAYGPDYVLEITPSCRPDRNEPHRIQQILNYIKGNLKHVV

Histone deacetylase 1 = Histone deacetylase 1 (Homo sapiens, UniProt Q13547); assay: Inhibition of recombinant human HDAC1 using Cbz-(Ac)Lys-AMC as substrate preincubated for 90 mins followed by trypsin addition measured after 20 mins by fluorescence assay
Chain of Histone deacetylase 1 (Q13547 whole entry): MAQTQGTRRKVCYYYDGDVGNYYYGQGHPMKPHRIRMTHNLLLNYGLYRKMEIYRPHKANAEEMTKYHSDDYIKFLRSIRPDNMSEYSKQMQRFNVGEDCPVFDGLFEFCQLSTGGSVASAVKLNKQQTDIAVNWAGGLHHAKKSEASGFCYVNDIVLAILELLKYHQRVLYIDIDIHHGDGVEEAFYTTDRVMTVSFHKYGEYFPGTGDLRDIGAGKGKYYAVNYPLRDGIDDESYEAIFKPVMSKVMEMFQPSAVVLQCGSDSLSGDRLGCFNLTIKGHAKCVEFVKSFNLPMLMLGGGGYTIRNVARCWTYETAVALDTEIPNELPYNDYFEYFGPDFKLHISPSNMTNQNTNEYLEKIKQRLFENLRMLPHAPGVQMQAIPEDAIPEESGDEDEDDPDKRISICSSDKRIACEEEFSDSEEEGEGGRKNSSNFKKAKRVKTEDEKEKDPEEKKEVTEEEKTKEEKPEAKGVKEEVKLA

[2] = molecular target: T2, Protein deacetylase HDAC6 (Homo sapiens, UniProt Q9UBN7); assay: Inhibition of recombinant human HDAC6 using Cbz-(Ac)Lys-AMC as substrate preincubated for 90 mins followed by trypsin addition measured after 20 mins by fluorescence assay
T2 sequence (Q9UBN7 whole entry): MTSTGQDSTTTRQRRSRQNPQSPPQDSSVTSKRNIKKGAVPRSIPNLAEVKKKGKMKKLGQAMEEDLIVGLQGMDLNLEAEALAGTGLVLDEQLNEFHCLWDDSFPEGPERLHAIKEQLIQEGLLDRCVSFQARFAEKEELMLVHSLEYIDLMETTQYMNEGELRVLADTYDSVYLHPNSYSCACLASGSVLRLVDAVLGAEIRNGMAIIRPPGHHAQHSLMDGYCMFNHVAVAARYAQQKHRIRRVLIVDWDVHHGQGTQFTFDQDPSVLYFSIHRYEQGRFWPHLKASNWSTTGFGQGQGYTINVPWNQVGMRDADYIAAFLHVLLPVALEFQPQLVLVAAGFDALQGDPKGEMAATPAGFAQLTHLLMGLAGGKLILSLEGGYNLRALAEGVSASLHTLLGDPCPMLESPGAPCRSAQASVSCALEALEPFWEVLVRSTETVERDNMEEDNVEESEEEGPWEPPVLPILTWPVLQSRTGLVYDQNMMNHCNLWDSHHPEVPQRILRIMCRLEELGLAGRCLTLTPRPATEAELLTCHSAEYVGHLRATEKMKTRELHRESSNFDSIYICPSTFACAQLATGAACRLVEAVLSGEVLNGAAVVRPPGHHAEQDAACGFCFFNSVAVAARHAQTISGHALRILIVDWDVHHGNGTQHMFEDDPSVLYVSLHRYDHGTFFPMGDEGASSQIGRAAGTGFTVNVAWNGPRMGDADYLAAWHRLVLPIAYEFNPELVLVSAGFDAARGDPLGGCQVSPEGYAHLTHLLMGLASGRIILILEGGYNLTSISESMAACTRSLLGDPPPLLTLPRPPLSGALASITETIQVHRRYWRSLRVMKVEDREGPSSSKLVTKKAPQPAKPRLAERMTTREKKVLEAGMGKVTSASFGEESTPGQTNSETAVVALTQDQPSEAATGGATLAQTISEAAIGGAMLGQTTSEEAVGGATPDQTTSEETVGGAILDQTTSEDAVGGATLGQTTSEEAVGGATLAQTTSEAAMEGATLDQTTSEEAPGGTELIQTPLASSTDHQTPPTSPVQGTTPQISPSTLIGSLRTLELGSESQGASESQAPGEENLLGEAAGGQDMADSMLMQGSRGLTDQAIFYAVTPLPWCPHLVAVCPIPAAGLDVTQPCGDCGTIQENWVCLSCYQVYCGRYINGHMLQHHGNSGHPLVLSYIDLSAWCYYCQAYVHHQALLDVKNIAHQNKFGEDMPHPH

[3] = Cytotoxicity against HEK293 cells assessed as cell viability at 50 uM after 24 hrs by Alamar Blue assay relative to control; type: cell-based; conditions: human, read-out: Activity
Procedure, shortened: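 AlamarBlue added after 24 h, incubated a further 21 h; resorufin fluorescence ex 560/em 590 nm. Triplicates; viability relative to untreated cells; daunorubicin positive control.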

Schistosoma mansoni [4] = assay: Antiparasitic activity against schistosomula stage of Schistosoma mansoni assessed as parasite viability at 20 uM after 48 hrs by Alamar Blue assay relative to control; type: functional
Procedure, shortened: (§1)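 Mechanically transformed S. mansoni schistosomula, 100 per well, in Medium 199 with 10% FCS, penicillin, streptomycin and rifampicin, held 3 h at 37°C/5% CO2 before use. […] Resazurin added at 48 h; fluorescence (ex 530/em 590 nm) read 24 h later, corrected for drug-medium background. Ethanol-killed larvae as dead control. Triplicate wells, two biological replicates.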

Histone deacetylase 8 [5] = molecular target: T3, Histone deacetylase 8 (Schistosoma mansoni, UniProt A5H660); assay: Inhibition of recombinant Schistosoma mansoni HDAC8 expressed in Escherichia coli using Fluor de Lys as substrate preincubated for 90 mins followed by BML-KI176 addition measured after 45 mins by fluorescence assay
T3 sequence (A5H660 whole entry): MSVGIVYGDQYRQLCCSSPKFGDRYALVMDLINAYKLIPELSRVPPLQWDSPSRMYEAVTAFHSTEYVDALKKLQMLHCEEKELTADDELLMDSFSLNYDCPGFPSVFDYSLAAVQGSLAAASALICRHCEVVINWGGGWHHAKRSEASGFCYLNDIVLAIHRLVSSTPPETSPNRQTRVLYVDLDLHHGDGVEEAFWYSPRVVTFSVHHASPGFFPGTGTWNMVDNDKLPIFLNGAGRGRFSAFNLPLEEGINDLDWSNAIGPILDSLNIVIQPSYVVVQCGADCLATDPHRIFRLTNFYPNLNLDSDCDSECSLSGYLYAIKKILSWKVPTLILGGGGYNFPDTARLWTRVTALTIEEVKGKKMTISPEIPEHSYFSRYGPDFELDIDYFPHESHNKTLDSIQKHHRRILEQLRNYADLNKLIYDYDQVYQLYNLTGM
Procedure, shortened: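 smHDAC8 produced in E. coli. Fluor de Lys kit: compound, Fluor de Lys-HDAC8 substrate (50 µM) and enzyme incubated 90 min at 37°C, then Developer II for 45 min at 30°C. Reaction stopped with trichostatin A (2 µM). Fluorescence read at ex 390/em 460 nm. IC50 given as mean ± S.E.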

Schistosoma mansoni [6] = assay: Antiparasitic activity against schistosomula stage of Schistosoma mansoni assessed as parasite viability at 10 uM after 48 hrs by Alamar Blue assay relative to control; type: functional; procedure, shortened: as §1

| Structure (SMILES) | IC50 (Histone deacetylase 8 [1]; read-out: IC50) [nM] | IC50 (Histone deacetylase 1; read-out: IC50) [nM] | IC50 ([2]; read-out: IC50) [nM] | viability at 24 h, 50 µM [3] [%] | Activity (Schistosoma mansoni [4]) [%] | IC50 (Histone deacetylase 8 [5]; read-out: IC50) [nM] | Activity (Schistosoma mansoni [6]) [%] | IC50 (Histone deacetylase 8 [1]) | IC50 (Histone deacetylase 1) | IC50 [2] | IC50 (Histone deacetylase 8 [5]) |
| --- | --- | --- | --- | --- | --- | --- | --- | --- | --- | --- | --- |
| CC(C)Oc1ccc(C(=O)NO)cc1NC(=O)c1ccccc1 | 29 | 3600 | 2600 | 129 | 68.7 | 220 | 75 |  |  |  |  |
| COc1ccc(Cn2ccc3ccc(C(=O)NO)cc32)cc1 |  |  |  |  | 62.3 | 436 | 70.6 |  |  |  |  |
| COc1ccc(C(=O)O)cc1NC(=O)c1ccc(-c2ccccc2)cc1 |  |  |  |  |  |  |  | Not Active | Not Active | Not Active | Not Active |
| COc1ccc(C(=O)Nc2cc(C(=O)NO)ccc2Cl)cc1 | 236 | 4100 | 130 | 62.5 | 60.7 | 147 | 63.2 |  |  |  |  |
| COc1ccc(C(=O)NO)cc1NC(=O)c1ccc(Cl)cc1 | 240 | 2900 | 900 | 92.6 |  | 146 |  |  |  |  |  |
| O=C(NO)c1ccc(Cl)c(NC(=O)c2ccccc2)c1 | 120 | 11600 | 120 | 72.2 |  | 67 | 84.7 |  |  |  |  |
| O=C(NO)c1ccc(Cl)c(NC(=O)c2ccc([N+](=O)[O-])cc2)c1 |  |  |  | 79.1 | 68.1 | 394 | 85.3 |  |  |  |  |
| Cc1ccc(C(=O)NO)cc1NC(=O)c1ccccc1 | 204 | 8400 | 900 | 71.2 | 72.4 | 116 | 82.9 |  |  |  |  |
| O=C(NO)c1cccc(NC(=O)c2ccccc2)c1 | 582 |  |  |  | 75.6 | 468 | 79.2 |  |  |  |  |
| COc1ccc(C(=O)NO)cc1NC(=O)c1cccc(-c2ccccc2)c1 |  |  |  | 76.2 | 57 | 290 | 58.8 |  |  |  |  |
| CCCOc1ccc(C(=O)NO)cc1NC(=O)c1ccccc1 |  |  |  | 97.4 |  | 267 |  |  |  |  |  |
| O=C(NO)c1ccc(F)c(NC(=O)c2ccccc2)c1 | 318 | 22300 | 500 | 81.8 | 78.6 | 178 | 82 |  |  |  |  |
| O=C(NO)c1ccc2ccccc2n1 | 582 |  |  | 73.3 |  | 8200 | 95.6 |  |  |  |  |
| O=C(NO)c1ccc(Br)c(NC(=O)c2ccccc2)c1 | 191 | 7400 | 150 | 64.3 | 63.1 | 150 | 70.8 |  |  |  |  |
| O=C(NO)c1ccc(Cl)c(NC(=O)c2ccc(Cl)cc2Cl)c1 | 1180 | 31600 | 800 | 70.4 | 59.3 | 191 | 72.5 |  |  |  |  |
| COc1ccc(C(=O)NO)cc1NC(=O)Cc1ccccc1 | 512 | 28900 | 5100 | 88.7 | 82.8 | 183 | 83.3 |  |  |  |  |
| O=C1CCSc2ccc(C(=O)NO)cc2N1 | 620 | 9800 | 1300 |  |  | 1220 |  |  |  |  |  |
| O=C(NO)c1ccc(Cl)c(NC(=O)c2cccc(Oc3ccccc3)c2)c1 | 449 | 6400 | 300 | 62 | 55 | 396 | 62.9 |  |  |  |  |
| O=C(NO)c1ccc(C(F)(F)F)c(NC(=O)c2ccccc2)c1 | 342 | 2400 | 140 | 96 | 77.4 | 140 | 99.9 |  |  |  |  |
| O=C(C1CCCCC1)N1CC(=O)N2CCc3ccccc3C2C1 (stereo not drawn) [PRAZIQUANTEL] |  |  |  |  | 89 |  | 92 |  |  |  |  |
| O=C(NO)c1ccc(Cl)c(NC(=O)c2ccc(Oc3ccccc3)cc2)c1 | 1080 | 8500 | 150 |  |  | 979 |  |  |  |  |  |
| COc1ccc(C(=O)NO)cc1S(=O)(=O)Nc1ccc(C)cc1 | 19.8 | 20000 | 2400 | 80.2 | 73.8 | 485 | 77.7 |  |  |  |  |
| CCOc1ccc(C(=O)Nc2cc(C(=O)NO)ccc2OC)cc1 | 438 | 4400 | 1000 | 87.7 |  | 305 |  |  |  |  |  |
| CCOc1ccc(C(=O)NO)cc1NC(=O)c1ccccc1 | 172 | 4600 | 1300 | 70.4 |  | 129 | 89.7 |  |  |  |  |
| O=C(NO)c1cccc(NC2CCCCC2)c1 | 830 | 130000 |  | 70.7 |  | 3630 | 82.7 |  |  |  |  |
| CC1Sc2ccc(C(=O)NO)cc2NC1=O (stereo not drawn) | 970 | 27500 | 3600 |  |  | 1480 |  |  |  |  |  |
| COc1ccc(C(=O)NO)cc1OCc1ccccc1 |  |  |  |  |  | 268 |  |  |  |  |  |
| COC(=O)c1ccc(OC)c(NC(=O)c2ccc(-c3ccccc3)cc2)c1 |  |  |  | 47.2 |  |  |  | Not Active | Not Active | Not Active | Not Active |
| Cc1ccc(C(=O)NO)cc1NC(=O)c1ccc2ccccc2n1 | 30.3 | 2700 | 90 |  | 59.4 | 96.1 | 74.9 |  |  |  |  |

Reference: ChEMBL document CHEMBL3797085, “Structure-Based Design and Synthesis of Novel Inhibitors Targeting HDAC8 from Schistosoma mansoni for the Treatment of Schistosomiasis” (J Med Chem, 2016)
